Assay results taken from the EternaBench riboswitch data.

Tested on: MS2 coat protein
Assay: apparent Kd, MS2 coat protein; higher = weaker binding; RNA-MaP array; FMN 200 µM where present
How it was run: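 Stalled E. coli RNA polymerase transcribed each design on Illumina sequencing-chip clusters. The clusters were titrated with SNAP-549-labelled MS2 coat protein, starting at 0.7 or 1.5 nM and doubling up to 3 µM, first without ligand and then with constant ligand, in 100 mM Tris-HCl pH 7.5, 80 mM KCl, 4 mM MgCl2, BSA, DTT, yeast tRNA and Tween-20. Green signal was normalised to red-channel RNA signal and to the control-cluster median Fmax. The apparent Kd is the median of filtered binding-curve fits made for each cluster.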

[1] = designed as: OFF switch for flavin mononucleotide, no ligand
[2] = ligand present: flavin mononucleotide, designed as: OFF switch for flavin mononucleotide
[3] = designed as: ON switch for flavin mononucleotide, no ligand
[4] = ligand present: flavin mononucleotide, designed as: ON switch for flavin mononucleotide

Row | Sequence | apparent Kd [1] [nM] | apparent Kd [2] [nM] | apparent Kd [3] [nM] | apparent Kd [4] [nM]
1 | AAAAUGUGAGGAUAUCAGGUGUGCUAGAGAACUGGUACAUCUGAGAAGGCACAUGAGGAUCACCCAUGUUCUUC | 34.6 | 156 |  | 
2 | CAAUUUAUGUCAGGAUAUACAAUACAAUGAUUAGUAGAAGGGAUUAAUACAUGAGGAUCACCCAUGUCAUGUGUCAUCGUACCC | 28.1 | 23.3 |  | 
3 | ACCAUUUACUAGUUUUCUAUACAUGAGGAUCACCCAUGUUUUGAGGAUAUCAGCGUGAAACACGCUGAGAAGGCAAAACAUUCG | 181 | 342 |  | 
4 | GAGUGGAAGGCCGCUACAUGAGGAUCACCCAUGUGCUAAGCACAGGAUAUCGCGCUAGCCCGGCGCGAGAAGGGUGACGGCCUU |  |  | 577 | 276
5 | GAGUCACUAUUAGAACCGAUACGAACAUGAGGAUCACCCAUGUAGGAUAUGCUAAAAGUUGUGUUGCAGAAGGACAUUUAUCGC | 9.81 | 9.06 |  | 
6 | CCUCCGUAUUAGGAUAUCGUCCCGGAAACGGGACGAGAAGGAAUAACAUGAGGAUCACCCAUGUUAACGUGAUG | 18.8 | 46.7 |  | 
7 | GCUGCAAAGUAAGGAUAUGCCUAGGAAACCUAGGCAGAAGGUACAUGAGGAUCACCCAUGUUAACGCAAAGCGAAUAAAGCAGC | 18.1 | 24.1 |  | 
8 | AGACCGCUACGCCGGUUUCACGCACAGGAUAUGCGGUUACAUGAGGAUCACCCAUGUGGCCAUGUGCAGAAGGGUGGUUCGUGC |  |  | 21.2 | 14.9
9 | CGCUAAUAAAUAGUAAUAAUUGUACAGGAUAUGUUACAUGAGGAUCACCCAUGUAUUGGGUAAGAACAGAAGGGUAUAUUAGCG | 433 | 229 |  | 
10 | AAACAGGAAGGAUAUACAUUAUCGGAUCUUCUGGCAAUGCCACAUGAGGAUCACCCAUGUAGAAGGUCCAAAUU | 13.6 | 22.9 |  | 
11 | UAUGUUGUUGUGAGGAUAUACUUUGUUUGGUCGUAGUAGAAGGCACAUGAGGAUCACCCAUGUAGAUUUUUGGU | 19.4 | 24.8 |  | 
12 | GCUAUAGAUGUAGGAUAUCAUAUAGAAGCUAUGUGAGAAGGACAUGAGGAUCACCCAUGUCAAUGGCUGGAGCGAAGUUAUGGC | 30.4 | 35.2 |  | 
13 | UAAACAUGAGGAUCACCCAUGUAAAGAUCGGUAGUAGAGAGUGAGGAUAUACUAAAUUUAAUGGAGUAGAAGGCACUGGGUUCU |  |  | 44.8 | 30.9
14 | AAAUGAUGAGGAUAUACAUGAGGAUCACCCAUGUGUAAAAAUAAAUACACAAAAGAAAGUAGAAGGCAUCAAAA | 31.6 | 124 |  | 
15 | GACAUCGCAGGAUAUUAUUGUUUGUACAUGAGGAUCACCCAUGUUAAUUGGGUUAGUGUUUAAGAAGGGCGGUGUC | 1340 | 901 |  | 
16 | AGUGUCAUCGAGAAGGCCUCAACAUGAGGAUCACCCAUGUUGAAAAGUGGGAGGAUAUCGAUGAUACAGCUACGUUUCGUAGCA |  |  | 9.79 | 4.98
17 | CUAUUAUUGAUCCAUUUUUUCAACAUGAGGAUCACCCAUGUGCAGGAUAUCGUGAUUAUUAUCAACGAGAAGGGCAGAUUCACG | 59.3 | 178 |  | 
18 | GUACUGUAGUGAGGAUAUACGAGUGCGAUAGCACGGCGAUCCAUUUAUACAUGAGGAUCACCCAUGUAGAAGGCACUUCAGUAC | 6.15 | 65.6 |  | 
19 | UGACAUAUAUAGAAGGGUAGUAGGGUAUUACAUGAGGAUCACCCAUGUAUUAUAGGAUAUGUAUAAAGUUAUUAUUCAAGUAAA | 15.8 | 13 |  | 
20 | GUGGUCAGACAUGAGGAUCACCCAUGUGGAAUAAAUAAGGAGAAGGAUAUGGAAUAUAGGAUAUACCAGAAGGUCUGGUUGGUG |  |  | 79 | 90.7
21 | CCAUCGUGUGUGAGGAUAUGCUGGUCCUUGGAUCAGCAGAAGGCACAUGAGGAUCACCCAUGUGAAAACGAUGG | 17.9 | 56.4 |  | 
22 | CUUAGACAUGAGGAUCACCCAUGUGAGGAUAUGAUGCAGCAGUGGUCUACGCUGUGCAUCAGAAGGCACAUGUG | 80.7 | 14.2 |  | 
23 | ACUAUACGAGGAUAUGCUGUCAGUACUCCGAGGUUAGUUUGACAUGAGGAUCACCCAUGUAGAAGGCGUUUACU | 24.8 | 22.2 |  | 
